Test results as given in ChEMBL document CHEMBL1124505, “Inhibition of aminopeptidases by peptides containing ketomethylene and hydroxyethylene amide bond replacements” (J Med Chem, 1989).

How the values were obtained:
Aminopeptidase B [1] = target: T1, Aminopeptidase B (Rattus norvegicus, UniProt O09175); assay: Competitive inhibition of aminopeptidase B or arginyl aminopeptidase purified from rat liver; Ki value reporting the slope effect(Kis)
T1 sequence (O09175 whole entry): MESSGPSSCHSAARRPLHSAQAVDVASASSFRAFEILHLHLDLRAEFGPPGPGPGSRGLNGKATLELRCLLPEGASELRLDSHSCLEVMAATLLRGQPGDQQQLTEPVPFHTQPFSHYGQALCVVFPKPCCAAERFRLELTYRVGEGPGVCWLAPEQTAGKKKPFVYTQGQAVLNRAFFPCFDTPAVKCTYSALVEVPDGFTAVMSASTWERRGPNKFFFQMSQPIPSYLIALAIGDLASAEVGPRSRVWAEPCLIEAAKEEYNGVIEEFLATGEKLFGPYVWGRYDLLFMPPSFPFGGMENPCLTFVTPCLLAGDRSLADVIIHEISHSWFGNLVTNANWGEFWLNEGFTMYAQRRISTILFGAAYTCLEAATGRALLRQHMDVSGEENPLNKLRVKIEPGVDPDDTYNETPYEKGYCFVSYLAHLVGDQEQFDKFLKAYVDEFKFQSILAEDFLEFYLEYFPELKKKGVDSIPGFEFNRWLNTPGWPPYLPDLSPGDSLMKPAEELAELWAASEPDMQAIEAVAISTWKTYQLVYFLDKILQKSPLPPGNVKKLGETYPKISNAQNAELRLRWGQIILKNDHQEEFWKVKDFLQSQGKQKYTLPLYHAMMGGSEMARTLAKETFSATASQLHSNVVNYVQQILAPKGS
Procedure, shortened: (§1)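 Arginyl aminopeptidase purified from rat liver. Substrate L-arginine p-nitroanilide in 0.10 M PIPES, pH 7.0, with 0.20 M NaCl and 1 mM DTT, at 25 °C. Initial velocities read as p-nitroaniline release at 405 nm (E = 9620 L/mol·cm). Slow-binding inhibitors preincubated 15 min with enzyme before substrate was added; others started by adding enzyme.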

Aminopeptidase B [2] = target: T1, Aminopeptidase B; assay: (§2) Inhibition of aminopeptidase B or arginyl aminopeptidase purified from rat liver; assay type: tissue-based
Procedure, shortened: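 Initial rates taken as p-nitroaniline release at 405 nm. Slow-binding inhibitors were preincubated with enzyme 15 min before substrate was added; others were started with enzyme.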

Renin = target: T2, Renin (Homo sapiens, UniProt P00797); assay: Inhibition of enzyme renin
T2 sequence (P00797 whole entry): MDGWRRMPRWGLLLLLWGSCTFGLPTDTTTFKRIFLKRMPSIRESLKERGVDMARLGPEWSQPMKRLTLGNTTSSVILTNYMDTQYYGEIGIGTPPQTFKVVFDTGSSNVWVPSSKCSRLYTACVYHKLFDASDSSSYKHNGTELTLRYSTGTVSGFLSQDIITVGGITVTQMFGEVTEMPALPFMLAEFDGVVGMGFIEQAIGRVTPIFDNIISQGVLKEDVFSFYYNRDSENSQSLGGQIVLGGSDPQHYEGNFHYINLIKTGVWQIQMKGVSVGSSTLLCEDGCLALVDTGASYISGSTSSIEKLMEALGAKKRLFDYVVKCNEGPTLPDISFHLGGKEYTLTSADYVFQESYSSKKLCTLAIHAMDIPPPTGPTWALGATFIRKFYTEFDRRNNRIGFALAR

Aminopeptidase B [3] = target: T1, Aminopeptidase B; assay: as §2; procedure, shortened: as §1
Aminopeptidase B [4] = target: T1, Aminopeptidase B; assay: Non-competitive inhibition of aminopeptidase B or arginyl aminopeptidase purified from rat liver; Ki value reporting the Kid; procedure, shortened: as §1
Aminopeptidase B [5] = target: T1, Aminopeptidase B; assay: Non-competitive inhibition of aminopeptidase B or arginyl aminopeptidase purified from rat liver; Ki value reporting the intercept effect(Kii); procedure, shortened: as §1
Aminopeptidase B [6] = target: T1, Aminopeptidase B; assay: Non-competitive inhibition of aminopeptidase B or arginyl aminopeptidase purified from rat liver; Ki value reporting the slope effect(Kis); procedure, shortened: as §1
Pancreatic elastase = Pancreatic elastase (Sus scrofa, UniProt P08419+P00772); assay: Inhibition of porcine pancreatic elastase; assay type: protein assay
Aminopeptidase B [7] = target: T1, Aminopeptidase B; assay: Competitive inhibition of aminopeptidase B or arginyl aminopeptidase purified from rat liver; procedure, shortened: as §1

`CC(C)C[C@H](N)C(=O)CC(Cc1ccccc1)C(=O)O` (stereo partly specified) showed a Ki (Aminopeptidase B [1]) of 0.17 µM.
`CC(C)C[C@H](NC(=O)[C@@H](O)[C@H](N)Cc1ccccc1)C(=O)O` [UBENIMEX] showed a Ki (Aminopeptidase B [2]) of 0.014 µM.
In the case of `CC(C)C[C@H](CN[C@H](CC(C)C)C(=O)N[C@H](C(=O)N[C@@H](Cc1ccc(O)cc1)C(=O)O)C(C)C)NC(=O)C(Cc1c[nH]cn1)NC(=O)[C@H](Cc1ccccc1)NC(=O)[C@@H]1CCCN1C(=O)C(N)Cc1c[nH]cn1` (stereo in doubt), the Ki (Renin) is reported as 1 µM.
`CC(C)CCNC(=O)C(NC(=O)C(Cc1ccccc1)CC(O)C(N)CC(C)C)C(C)C` (stereo unspecified) was tested, and the IC50 (Aminopeptidase B [3]) was > 600 µM.
`CC(CC(=O)[C@@H](N)CCCCN)C(=O)O` (stereo partly specified) gave a Ki (Aminopeptidase B [1]) of 2 µM.
With `CC(CC(=O)[C@@H](N)CCCCN)C(=O)NC(Cc1ccccc1)C(=O)O` (stereo partly specified) the Ki (Aminopeptidase B [4]) was 2.8 µM, the Ki (Aminopeptidase B [5]) was 2 µM and the Ki (Aminopeptidase B [6]) was 8.8 µM.
`CC(C)C[C@@H](N)C(=O)CC(Cc1ccccc1)C(=O)O` (stereo partly specified) gave a Ki (Aminopeptidase B [1]) of 0.77 µM.
For `COC(=O)CCC(=O)C(C)NC(=O)c1ccccc1` (stereo unspecified), the Ki (Pancreatic elastase) was 4200 µM.
Work on `CC(C)CCNC(=O)[C@@H](NC(=O)[C@H](CC(=O)[C@@H](N)CC(C)C)Cc1ccccc1)C(C)C` yielded a Ki (Aminopeptidase B [1]) of 36 µM.
For `CC(C)CC(N)C(=O)CC(C)C(=O)O` (stereo unspecified), the Ki (Aminopeptidase B [1]) was 130 µM.
For `NC(N)=NCCC[C@H](N)C(=O)C[C@@H](Cc1ccccc1)C(=O)O`, the Ki (Aminopeptidase B [2]) was 0.0025 µM.
In the case of `NCCCC[C@H](N)C(=O)CC(Cc1ccccc1)C(=O)O` (stereo partly specified), the Ki (Aminopeptidase B [1]) is reported as 0.004 µM.
`N=C(N)NCCC[C@H](N)C(=O)C[C@@H](Cc1ccc(O)cc1)C(=O)O` showed a Ki (Aminopeptidase B [2]) of 0.00084 µM.
In the case of `CC(C)CCNC(=O)[C@@H](NC(=O)[C@H](C)CC(=O)[C@@H](N)CC(C)C)C(C)C`, the IC50 (Aminopeptidase B [7]) is reported as > 400 µM.
